Efa HMGR inh: E. faecalis class II HMG-CoA reductase inhibition; hit rate 0.41% among 190,000; inhibition, % at 10 µM; purified E. faecalis HMGR, NADPH absorbance 340 nm kinetic;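 active = inhibition above a set limit, the median over all tested compounds plus 3 SD, cut at about 9.5% in these data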;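 note: enzyme runs in reverse so mevalonate oxidation gives rising NADPH absorbance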
b-catenin transl: beta-catenin nuclear translocation modulation. HeLa beta-catenin nuclear translocation, immunofluorescence imaging. nuclear translocation activity, % at 5 µM. hit rate 0.3% among 190,000;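 active = nuclear translocation activity above 50% at 5 µM, with a well cell count of 50 or more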;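 note: per-cell ratio of nuclear to cytoplasmic median beta-catenin stain intensity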
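System: HeLa cells, endogenous beta-catenin; compound dosing: 5 µM primary single dose, 0.1% DMSO, 0.02–20 µM confirmation series; incubation: 24 h compound exposure at 37°C, 5% CO2; signal: beta-catenin immunofluorescence imaging with DAPI; evaluation: % activation, nuclear-to-cytoplasmic median beta-catenin signal ratio per cell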
Yeast lifespan up: extends the lifespan of yeast. S. cerevisiae growth with nicotinamide, OD615; deaD strain in restrictive glucose medium. inhibition of the nicotinamide effect, % at 10 µM. hit rate 0.68% among 130,000;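 active = inhibition above a set limit, placed 3 SD over the median of all compounds, cut at about 26% in these data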
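Test system: DeaD-strain S. cerevisiae / Buffer or medium: restrictive glucose medium / Also added: nicotinamide 1.5 mM / Doses: one concentration, 10 µM, DMSO 0.25% / Schedule: 48 h at 30 °C / Signal: OD615 measurement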
MT stabilize HCS: microtubule stabilizers in HeLa cells; HeLa tubulin immunostaining HCS, 24 h; share of cells brighter than vehicle mean+2SD; % tubulin-high responders, % at 10 µM; hit rate 0.83% among 200,000; AID 2205;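 active = plate Z-score above 3 for both tubulin-high and condensed-nucleus cell shares, with cell loss under 80%, at 10 µM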;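 note: anti alpha tubulin signal scored within the nucleus-defined area of each cell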
Yeast growth inh: yeast BB579 growth reduction in restrictive medium; hit rate 0.51% among 140,000; S. cerevisiae BB579 growth, OD615, 48 h; inhibition, % at 10 µM; AID 804;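 active = inhibition above a set limit, 3 SD over the mean compound inhibition, cut at about 44% in these data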
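System: Saccharomyces cerevisiae DeaD strain BB579, replicative lifespan model yeast | Buffer or medium: Restrictive glucose-based CSMM-D medium | Times: 4 h preincubation and 48 h exposure at 30 °C | Detection: OD615 turbidity measurement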
RAM network inh: blocks the yeast RAM network. S. cerevisiae dse1pr::URA3 reporter, 5-FOA growth OD615, 2 d; analog-sensitive cbk1-as2 kinase mutant strain. inhibition, % at 50 µM. hit rate 1.8% among 190,000. AID 868;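 active = inhibition above a set limit, 3 SD over mean compound inhibition, cut at about 8.4% in these data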;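 note: inhibition rescues growth on 5-FOA so higher OD means more RAM inhibition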
RAM efflux-def: RAM network inhibition, efflux-deficient strain. S. cerevisiae efflux-deficient reporter strain, 5-FOA growth OD615, 2 days. max inhibition, %. shares compounds with RAM network inh. 1,200 tested, under 10 active; call rule not given here
Each line names hits and unclear results; the compound was inactive in the other large screens (follow-up assays come after a bar, where shown). Only some compounds are listed: those with a hit (about 3.5% of all), similar ones and a draw of the others.

COc1ccc(OCCNS(=O)(=O)c2ccc3oc4ccccc4c3c2)cc1	none
Cc1c(NC(=S)NC(=O)Cc2ccccc2)cccc1C(=O)O	RAM network inh 22.1 | RAM efflux-def inactive
CCCCCCCCNC(=O)CC(NS(=O)(=O)c1ccc(NC(C)=O)cc1)C(C)C (stereo not drawn)	RAM network inh 12.7 | RAM efflux-def inactive
COc1nc2ccc(C)cc2cc1-c1noc(-c2ccccc2)n1	RAM network inh 12.1 | RAM efflux-def inactive
CCn1c(SCc2nc3ccccc3c(=O)[nH]2)nc2ccccc21	RAM network inh 12.2 (no result: Yeast lifespan up, Yeast growth inh) | RAM efflux-def inactive
N#CC1=C(N)N2C(=C(C#N)C1c1ccc(Br)cc1)Nc1ccccc12 (stereo not drawn)	none
COc1cccc(CN(Cc2ccco2)S(=O)(=O)c2ccc(S(=O)(=O)NCc3ccccc3)cc2)c1OC	RAM network inh 14 (no result: Yeast lifespan up) | RAM efflux-def inactive
CCOC(=O)c1cc(C#N)c(N2CCOCC2)nc1-c1ccccc1	none (no result: Yeast lifespan up, Yeast growth inh)
CCCCn1c(-c2cccs2)nc2nc3ccccc3nc21	RAM network inh 12.3 | RAM efflux-def inactive
CS(=O)(=O)N(CC(=O)N1CCCCC1)c1cccc(F)c1	none (no result: Yeast lifespan up, Yeast growth inh)
O=C(Nc1ncn[nH]1)c1cccc(S(=O)(=O)N2CCOCC2)c1	none (no result: Yeast lifespan up, Yeast growth inh)
O=C(Cc1nc2ccccc2[nH]c1=O)c1ccccc1	none (no result: Yeast lifespan up, Yeast growth inh)
CC(=O)n1nc(-c2ccc(Cl)cc2)nc1NCc1ccco1	none (no result: b-catenin transl)
COc1ccc(S(=O)(=O)Nc2cccc(S(=O)(=O)N3CCCCCC3)c2)cc1	RAM network inh 14.3 | RAM efflux-def inactive
O=C(COC(=O)CCCN1C(=O)c2cccc3cccc(c23)C1=O)Nc1cccc(C(F)(F)F)c1	RAM network inh 11.7 | RAM efflux-def inactive
O=C(CSc1nnc(-c2ccc(Cl)s2)o1)N1CCCc2ccccc21	RAM network inh 14.5 | RAM efflux-def inactive
CCc1cc2ccc(C)cc2nc1SCC(=O)Nc1cc(OC)c(OC)cc1C(=O)O	none
Cc1ccc(S(=O)(=O)c2c(C)cc(C)nc2Oc2cccc(C(F)(F)F)c2)cc1	RAM network inh 14.0 | RAM efflux-def inactive
[2H]c1c([2H])c([2H])c(-c2nc(N3CCCCCC3)sc2C(=O)c2ccccc2)c([2H])c1[2H]	RAM network inh 13 | RAM efflux-def inactive
Cn1c(=O)[nH]c(=O)c2c1nc1n2CCCN1Cc1ccccc1	none (no result: Efa HMGR inh, Yeast lifespan up, MT stabilize HCS, Yeast growth inh, RAM network inh)
CCOC(=S)SCC(=O)N1CCc2cc(OC)c(OC)cc2C1C1C(=O)CC(C)(C)CC1=O (stereo not drawn)	none
C/C=C/c1ccc(OCC(=O)OCc2csc(Nc3ccc(C)cc3)n2)c(OC)c1	RAM network inh 12 (no result: b-catenin transl) | RAM efflux-def inactive
CCC(=O)NC(=S)Nc1ccc(NC(=S)NC(=O)c2ccccc2)cc1	RAM network inh 13 (no result: Yeast lifespan up, Yeast growth inh) | RAM efflux-def inactive
C=C(C)C1CC=C(C)/C(=N/NC(=O)COc2ccc(C)cc2)C1 (stereo not drawn)	none (no result: Yeast lifespan up)
COC(=O)c1nn(-c2cccc(C)c2)c2nnc(Cc3ccc(C)cc3)c(=O)n12	none
CC(Oc1ccc(Cl)cc1Cl)C(=O)NCCC1=CCCCC1 (stereo not drawn)	none
CCCOc1cccc(C(=O)NC(=S)Nc2cccc(C(F)(F)F)c2)c1	RAM network inh 12.1 | RAM efflux-def inactive
O=C(NCCn1cc(SCc2ccc(F)cc2)c2ccccc21)c1c(F)cccc1F	none
CCN(CC)S(=O)(=O)c1cccc(NC(=O)CCSc2ccc(Cl)cc2)c1	RAM network inh 14.3 | RAM efflux-def inactive
COC(=O)c1cc(C)ccc1OCc1ccc([N+](=O)[O-])cc1	none (no result: Efa HMGR inh, Yeast lifespan up, MT stabilize HCS, Yeast growth inh, RAM network inh)
CCOC(=O)NC(=O)C(/C=N/c1sccc1C(=O)OC)=C(\C)O	none (no result: Yeast lifespan up, Yeast growth inh)
CCCCN1C(=O)C2(NNc3ccccc3O2)c2ccccc21 (stereo not drawn)	RAM network inh 14.9 | RAM efflux-def inactive
COC(=O)c1nnn(-c2nonc2N)c1CSc1nnc(N)s1	none (no result: Yeast lifespan up, Yeast growth inh)
Cc1nnc(SCC(=O)OC2CC(C)CCC2C(C)C)[nH]c1=O (stereo not drawn)	none
O=C(COC(=O)CC(c1ccccc1)c1ccccc1)Nc1ccc(F)c(F)c1	RAM network inh 11.7 (no result: Yeast lifespan up, Yeast growth inh) | RAM efflux-def inactive
O=S(=O)(c1ccccc1)n1nc(-c2ccccc2)nc1NCc1ccco1	RAM network inh 16 | RAM efflux-def inactive
Cn1c(=O)c2[nH]c(N3CCN(c4ccccn4)CC3)nc2n(C)c1=O	none (no result: Yeast lifespan up, Yeast growth inh)
COc1ccccc1OCC(=O)Nc1ccc(-c2nnc(-c3ccco3)o2)cc1	RAM network inh 11.8 (no result: Yeast lifespan up, Yeast growth inh) | RAM efflux-def inactive

From PubChem BioAssay
